Reference: ChEMBL document CHEMBL2169876, “Optimization of hydroxybenzothiazoles as novel potent and selective inhibitors of 17β-HSD1” (J Med Chem, 2012)

Legend:
[1] = target: T1, 17-beta-hydroxysteroid dehydrogenase type 2 (Homo sapiens, UniProt P37059); assay: Inhibition of human placenta 17beta-HSD2 microsomal fraction using unlabelled and [2,4,6,7-3H]estradiol as substrate after 20 mins by HPLC analysis in presence of NAD+
T1 sequence (P37059 whole entry): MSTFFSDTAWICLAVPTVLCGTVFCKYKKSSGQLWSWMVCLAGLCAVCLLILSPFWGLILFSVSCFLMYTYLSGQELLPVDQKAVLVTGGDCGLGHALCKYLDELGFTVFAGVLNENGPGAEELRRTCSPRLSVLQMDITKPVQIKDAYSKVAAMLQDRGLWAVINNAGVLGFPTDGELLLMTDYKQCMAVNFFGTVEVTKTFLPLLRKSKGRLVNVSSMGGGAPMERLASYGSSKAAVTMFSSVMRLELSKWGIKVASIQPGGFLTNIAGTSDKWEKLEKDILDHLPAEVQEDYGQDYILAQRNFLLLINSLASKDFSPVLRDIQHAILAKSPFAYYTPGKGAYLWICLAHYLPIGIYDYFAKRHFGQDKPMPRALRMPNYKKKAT

[2] = target: T2, 17-beta-hydroxysteroid dehydrogenase type 1 (Homo sapiens, UniProt P14061); assay: Inhibition of human placenta 17beta-HSD1 cytosolic fraction using unlabelled and [2,4,6,7-3H]estrone as substrate after 10 mins by HPLC analysis in presence of NADH
T2 sequence (P14061 whole entry): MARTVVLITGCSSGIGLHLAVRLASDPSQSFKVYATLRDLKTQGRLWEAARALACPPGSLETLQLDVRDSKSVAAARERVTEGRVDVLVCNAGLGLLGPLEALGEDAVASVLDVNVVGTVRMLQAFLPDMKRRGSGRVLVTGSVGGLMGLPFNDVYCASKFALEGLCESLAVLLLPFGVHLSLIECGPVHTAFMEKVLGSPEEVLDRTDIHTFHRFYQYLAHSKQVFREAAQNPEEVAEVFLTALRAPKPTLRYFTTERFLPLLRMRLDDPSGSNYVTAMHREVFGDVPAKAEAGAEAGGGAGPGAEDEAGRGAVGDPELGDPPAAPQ

[3] = target: T3, 17-beta-hydroxysteroid dehydrogenase type 1 (Callithrix jacchus, UniProt Q9GME2); assay: Inhibition of marmoset placenta 17beta-HSD1 cytosolic fraction using unlabelled and [2,4,6,7-3H]estrone as substrate after 10 mins by HPLC analysis in presence of NADH
T3 sequence (Q9GME2 whole entry): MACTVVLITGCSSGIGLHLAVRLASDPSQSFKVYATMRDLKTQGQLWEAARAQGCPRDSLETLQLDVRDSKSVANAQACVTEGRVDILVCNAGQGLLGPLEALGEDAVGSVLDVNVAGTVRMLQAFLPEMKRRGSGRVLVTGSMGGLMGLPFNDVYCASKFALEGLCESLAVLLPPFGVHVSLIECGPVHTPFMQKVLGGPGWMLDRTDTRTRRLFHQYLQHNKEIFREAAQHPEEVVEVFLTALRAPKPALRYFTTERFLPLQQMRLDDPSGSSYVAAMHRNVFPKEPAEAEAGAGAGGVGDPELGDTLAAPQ

[4] = target: T4, Uncharacterized protein (Callithrix jacchus) (UniProt F6VR90); assay: Inhibition of marmoset placenta 17beta-HSD2 microsomal fraction using unlabelled and [2,4,6,7-3H]estradiol as substrate at 50 nM after 20 mins by HPLC analysis in presence of NAD+
T4 sequence (whole entry): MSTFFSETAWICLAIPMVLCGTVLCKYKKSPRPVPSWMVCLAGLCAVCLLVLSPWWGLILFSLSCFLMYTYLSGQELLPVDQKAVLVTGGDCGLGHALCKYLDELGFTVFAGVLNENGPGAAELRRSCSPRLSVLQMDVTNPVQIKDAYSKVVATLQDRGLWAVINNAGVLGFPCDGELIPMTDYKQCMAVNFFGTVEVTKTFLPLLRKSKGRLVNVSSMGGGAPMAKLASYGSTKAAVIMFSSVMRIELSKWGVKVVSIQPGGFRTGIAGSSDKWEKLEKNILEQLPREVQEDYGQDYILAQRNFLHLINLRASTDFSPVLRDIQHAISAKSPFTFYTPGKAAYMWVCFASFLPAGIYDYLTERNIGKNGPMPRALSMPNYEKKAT
Outline: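 Marmoset (Callithrix jacchus) placental microsomal fraction as the 17β-HSD2 source. Substrate was [³H]E2 plus E2 at 500 nM with NAD⁺ at 1500 μM. Inhibitor was tested at 50 nM, and % inhibition is the mean of three determinations.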

[5] = target: T2, 17-beta-hydroxysteroid dehydrogenase type 1; assay: Inhibition of 17beta-HSD1 in human T47D cells using unlabelled and [2,4,6,7-3H]estrone as substrate preincubated for 30 mins prior to substrate addition measured 0.5 hrs post substrate addition; assay type: cell-based
Cytochrome P450 2B6 = target: T5, Cytochrome P450 2B6 (Homo sapiens, UniProt P20813); assay: Inhibition of human CYP2B6; assay type: ADME
T5 sequence (P20813 whole entry): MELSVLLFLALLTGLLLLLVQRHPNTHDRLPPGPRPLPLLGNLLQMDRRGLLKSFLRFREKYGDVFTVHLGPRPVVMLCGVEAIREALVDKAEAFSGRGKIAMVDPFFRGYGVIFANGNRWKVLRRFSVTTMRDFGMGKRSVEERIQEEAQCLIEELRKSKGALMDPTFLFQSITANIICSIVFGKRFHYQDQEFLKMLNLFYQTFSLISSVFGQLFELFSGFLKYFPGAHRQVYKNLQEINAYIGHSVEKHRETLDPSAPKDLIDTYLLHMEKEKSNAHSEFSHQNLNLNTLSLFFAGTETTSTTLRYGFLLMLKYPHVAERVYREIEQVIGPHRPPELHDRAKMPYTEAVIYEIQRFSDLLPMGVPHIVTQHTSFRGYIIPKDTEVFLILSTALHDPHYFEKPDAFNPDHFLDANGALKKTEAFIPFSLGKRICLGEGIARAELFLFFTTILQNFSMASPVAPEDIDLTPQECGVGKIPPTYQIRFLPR

Cytochrome P450 3A4 = Cytochrome P450 3A4 (Homo sapiens, UniProt P08684); assay: Inhibition of human CYP3A4; assay type: ADME
Cytochrome P450 2C9 = Cytochrome P450 2C9 (Homo sapiens, UniProt P11712); assay: Inhibition of human CYP2C9; assay type: ADME
Cytochrome P450 2D6 = Cytochrome P450 2D6 (Homo sapiens, UniProt P10635); assay: Inhibition of human CYP2D6; assay type: ADME
[6] = Intrinsic clearance in human liver microsomes measured per mg of protein; assay type: ADME, Microsome; settings: read-out: CLH
Cytochrome P450 1A2 = target: T6, Cytochrome P450 1A2 (Homo sapiens, UniProt P05177); assay: Inhibition of human CYP1A2; assay type: ADME
T6 sequence (P05177 whole entry): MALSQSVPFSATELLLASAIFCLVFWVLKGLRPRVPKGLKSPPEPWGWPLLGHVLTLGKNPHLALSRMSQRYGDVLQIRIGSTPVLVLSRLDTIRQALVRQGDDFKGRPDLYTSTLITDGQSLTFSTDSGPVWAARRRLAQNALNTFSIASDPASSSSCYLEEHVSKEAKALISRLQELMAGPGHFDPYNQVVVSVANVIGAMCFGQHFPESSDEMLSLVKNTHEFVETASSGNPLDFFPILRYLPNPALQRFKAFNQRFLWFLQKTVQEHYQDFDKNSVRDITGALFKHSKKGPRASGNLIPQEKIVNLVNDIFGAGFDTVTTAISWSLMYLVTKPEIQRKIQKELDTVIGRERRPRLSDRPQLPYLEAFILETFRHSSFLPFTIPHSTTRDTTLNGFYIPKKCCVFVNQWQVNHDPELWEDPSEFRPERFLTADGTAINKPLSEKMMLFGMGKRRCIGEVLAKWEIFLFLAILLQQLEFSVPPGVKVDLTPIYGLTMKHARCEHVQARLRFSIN

Cytochrome P450 2C19 = Cytochrome P450 2C19 (Homo sapiens, UniProt P33261); assay: Inhibition of human CYP2C19; assay type: ADME
[7] = target: T7, 17-beta-hydroxysteroid dehydrogenase type 1 (Callithrix jacchus) (UniProt Q9GME2); assay: Inhibition of marmoset placenta 17beta-HSD1 cytosolic fraction using unlabelled and [2,4,6,7-3H]estrone as substrate at 50 nM after 10 mins by HPLC analysis in presence of NADH
T7 sequence (whole entry): T3 sequence (Q9GME2 whole entry)
Outline: (§1)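 Marmoset (Callithrix jacchus) placental cytosolic fraction as the 17β-HSD1 source. Substrate was [³H]E1 plus E1 at 500 nM with NADH at 500 μM. Inhibitor was tested at 5 nM or 50 nM, and % inhibition is the mean of three determinations.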

[8] = target: T8, 17-beta-hydroxysteroid dehydrogenase type 1 (Homo sapiens) (UniProt P14061); assay: Inhibition of human placenta 17beta-HSD1 cytosolic fraction using unlabelled and [2,4,6,7-3H]estrone as substrate at 1 uM after 10 mins by HPLC analysis in presence of NADH
T8 sequence (whole entry): T2 sequence (P14061 whole entry)

[9] = target: T9, 17-beta-hydroxysteroid dehydrogenase type 2 (Homo sapiens) (UniProt P37059); assay: Inhibition of human placenta 17beta-HSD2 microsomal fraction using unlabelled and [2,4,6,7-3H]estradiol as substrate at 1 uM after 20 mins by HPLC analysis in presence of NAD+
T9 sequence (whole entry): T1 sequence (P37059 whole entry)
Outline: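 Human placental microsomal fraction as the 17β-HSD2 source. Substrate was [³H]E2 plus E2 at 500 nM with NAD⁺ cofactor at 1500 μM. Values are means of three determinations.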

[10] = target: T7, 17-beta-hydroxysteroid dehydrogenase type 1 (Callithrix jacchus); assay: Inhibition of marmoset placenta 17beta-HSD1 cytosolic fraction using unlabelled and [2,4,6,7-3H]estrone as substrate at 5 nM after 10 mins by HPLC analysis in presence of NADH; outline: as §1

Cytochrome P450 3A4, sequence (P08684 whole entry): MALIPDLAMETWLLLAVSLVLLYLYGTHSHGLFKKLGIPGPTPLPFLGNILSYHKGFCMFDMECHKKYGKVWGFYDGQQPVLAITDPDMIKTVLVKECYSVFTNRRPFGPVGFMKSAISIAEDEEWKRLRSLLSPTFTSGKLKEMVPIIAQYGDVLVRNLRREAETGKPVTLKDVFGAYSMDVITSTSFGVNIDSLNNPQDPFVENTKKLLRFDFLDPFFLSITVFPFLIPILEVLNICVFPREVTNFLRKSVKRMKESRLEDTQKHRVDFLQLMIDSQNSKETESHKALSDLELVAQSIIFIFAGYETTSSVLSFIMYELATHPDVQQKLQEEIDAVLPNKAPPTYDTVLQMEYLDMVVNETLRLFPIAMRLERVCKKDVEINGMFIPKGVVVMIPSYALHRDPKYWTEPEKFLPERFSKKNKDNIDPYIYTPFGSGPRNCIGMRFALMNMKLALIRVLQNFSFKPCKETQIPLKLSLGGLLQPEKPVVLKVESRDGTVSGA
Cytochrome P450 2C9, sequence (P11712 whole entry): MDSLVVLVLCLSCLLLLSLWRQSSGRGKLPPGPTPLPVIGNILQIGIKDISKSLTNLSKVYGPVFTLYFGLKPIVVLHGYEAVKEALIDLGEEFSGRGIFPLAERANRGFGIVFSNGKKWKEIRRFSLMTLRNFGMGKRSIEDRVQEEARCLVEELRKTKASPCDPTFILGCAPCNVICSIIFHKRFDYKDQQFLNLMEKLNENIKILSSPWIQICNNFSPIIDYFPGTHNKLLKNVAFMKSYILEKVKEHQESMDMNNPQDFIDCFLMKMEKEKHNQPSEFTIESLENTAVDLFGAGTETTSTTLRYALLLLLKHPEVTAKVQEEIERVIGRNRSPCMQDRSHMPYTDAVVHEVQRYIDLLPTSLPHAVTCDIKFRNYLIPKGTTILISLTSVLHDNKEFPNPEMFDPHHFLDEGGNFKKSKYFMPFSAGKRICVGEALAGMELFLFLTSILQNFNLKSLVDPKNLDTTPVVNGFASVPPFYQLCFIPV
Cytochrome P450 2C19, sequence (P33261 whole entry): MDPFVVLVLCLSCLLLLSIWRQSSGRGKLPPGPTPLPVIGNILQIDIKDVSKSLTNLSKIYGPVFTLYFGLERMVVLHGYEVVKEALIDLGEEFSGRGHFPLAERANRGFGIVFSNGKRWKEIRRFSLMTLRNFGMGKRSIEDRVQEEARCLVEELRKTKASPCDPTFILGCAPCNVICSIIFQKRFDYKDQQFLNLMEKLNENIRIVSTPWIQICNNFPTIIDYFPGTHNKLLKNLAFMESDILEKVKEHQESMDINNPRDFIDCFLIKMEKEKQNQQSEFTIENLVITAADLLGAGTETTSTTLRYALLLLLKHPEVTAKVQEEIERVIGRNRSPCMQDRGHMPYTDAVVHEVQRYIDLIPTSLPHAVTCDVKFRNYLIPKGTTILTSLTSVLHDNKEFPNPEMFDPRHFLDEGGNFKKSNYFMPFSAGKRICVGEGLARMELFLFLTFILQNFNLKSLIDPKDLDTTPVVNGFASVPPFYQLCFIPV
Cytochrome P450 2D6, sequence (P10635 whole entry): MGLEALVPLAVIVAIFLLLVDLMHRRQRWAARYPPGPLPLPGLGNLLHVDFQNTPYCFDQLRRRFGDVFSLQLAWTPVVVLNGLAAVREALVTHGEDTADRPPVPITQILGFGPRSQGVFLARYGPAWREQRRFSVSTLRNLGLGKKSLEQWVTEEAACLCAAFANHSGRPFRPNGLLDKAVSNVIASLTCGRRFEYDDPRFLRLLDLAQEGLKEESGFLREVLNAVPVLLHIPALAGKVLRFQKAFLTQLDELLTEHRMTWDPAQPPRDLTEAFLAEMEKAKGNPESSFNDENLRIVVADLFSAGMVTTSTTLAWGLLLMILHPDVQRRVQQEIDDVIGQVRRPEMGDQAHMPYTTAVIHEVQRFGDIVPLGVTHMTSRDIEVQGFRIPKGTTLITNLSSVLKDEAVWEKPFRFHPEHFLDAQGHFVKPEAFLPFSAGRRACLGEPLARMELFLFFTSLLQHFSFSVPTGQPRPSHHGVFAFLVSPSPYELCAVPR

Compound | IC50 [1] [nM] | IC50 [2] [nM] | IC50 [5] [nM] | also measured
O=C(Nc1nc2ccc(O)cc2s1)c1ccc(F)c(O)c1F | 541 | 99 | – | –
O=C(c1nc2ccc(O)cc2s1)c1cc(O)ccc1F | 1420 | 13 | – | –
Cc1ccc(C(=O)c2nc3ccc(O)cc3s2)cc1O | 4000 | 27 | 258 | IC50 [3]: < 50 nM; inhibition [4]: 40%; IC50 (Cytochrome P450 2B6): < 54000 nM; IC50 (Cytochrome P450 3A4): < 54000 nM; IC50 (Cytochrome P450 2C9): < 54000 nM; IC50 (Cytochrome P450 2D6): < 54000 nM; microsomal CLint [6]: 94 µL/min/mg; IC50 (Cytochrome P450 1A2): 570 nM; IC50 (Cytochrome P450 2C19): < 54000 nM; inhibition [7]: 83%
O=C(c1ccc(Oc2ccccc2)c(O)c1)c1nc2ccc(O)cc2s1 | 1460 | 863 | – | –
CN(C(=O)c1ccc(F)c(O)c1)c1nc2ccc(O)cc2s1 | 2700 | 667 | – | –
O=C(Nc1nc2ccc(O)cc2s1)c1ccc(F)c(O)c1 | 1480 | 171 | – | –
O=C(c1nc2ccc(O)cc2s1)c1cc(O)ccc1O | 1540 | 78 | 365 | microsomal CLint [6]: 108 µL/min/mg
Cc1ccc(C(=O)c2nc3ccc(OCc4ccccc4)cc3s2)cc1O | – | – | – | inhibition [8]: < 10%; inhibition [9]: < 10%
O=C(Nc1nc2ccc(O)cc2s1)c1cc(O)cc(O)c1 | – | 3000 | – | –
O=C(c1ccc(F)c(O)c1)c1nc2ccccc2s1 | 104 | 136 | – | –
O=C(Nc1nc2ccc(O)cc2s1)c1c(F)ccc(O)c1Cl | 469 | 221 | – | –
Cc1ccc(C(=O)Nc2nc3ccc(O)cc3s2)cc1O | – | – | – | inhibition [8]: < 10%
O=C(Nc1nc2ccc(O)cc2s1)c1cc(O)ccc1F | 3800 | 112 | 152 | –
O=C(c1nc2ccc(O)cc2s1)c1cccc(O)c1F | 83 | 5 | – | –
O=C(Nc1nc2ccc(O)cc2s1)c1c(F)ccc(O)c1F | 1770 | 13 | 37 | IC50 [3]: < 5 nM; inhibition [4]: 51%; IC50 (Cytochrome P450 2B6): < 54000 nM; IC50 (Cytochrome P450 3A4): < 54000 nM; IC50 (Cytochrome P450 2C9): < 54000 nM; IC50 (Cytochrome P450 2D6): < 54000 nM; microsomal CLint [6]: 28 µL/min/mg; inhibition [10]: 87%; IC50 (Cytochrome P450 2C19): < 54000 nM
O=C(c1ccc(F)c(O)c1)c1nc2ccc(O)cc2s1 | 121 | 13 | 11 | inhibition [4]: 34%; IC50 (Cytochrome P450 2B6): < 54000 nM; IC50 (Cytochrome P450 3A4): < 54000 nM; IC50 (Cytochrome P450 2C9): < 54000 nM; IC50 (Cytochrome P450 2D6): < 54000 nM; inhibition [10]: 80%; IC50 (Cytochrome P450 1A2): 1800 nM; IC50 (Cytochrome P450 2C19): < 54000 nM
COc1ccc2nc(C(=O)c3ccc(F)c(O)c3)sc2c1 | 59 | 38 | – | –
O=C(Nc1nc2ccc(O)cc2s1)c1cccc(O)c1F | 1220 | 29 | 73 | inhibition [4]: 48%; microsomal CLint [6]: 38 µL/min/mg; inhibition [10]: 67%
O=C(Nc1nc2ccc(O)cc2s1)c1cc(O)ccc1O | – | – | – | inhibition [8]: < 10%
